{"source": "ChEMBL document CHEMBL1156461", "about": "“Selective chemical probe inhibitor of Stat3, identified through structure-based virtual screening, induces antitumor activity” (Proc Natl Acad Sci U S A, 2007)", "key": {"MDA-MB-468 [1]": {"tested_on": "MDA-MB-468", "experiment": "Inhibition of Stat3 activation in human MDA-MB-468 cells at 100 uM after 24 hrs", "assay_type": "functional, cell-based", "in_short": "(§1)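 Cells with constitutively active Stat3 were treated with compound or 0.05% DMSO (up to 24 h). Nuclear extracts were then assayed for Stat3 DNA binding by EMSA with 32P-labeled hSIE probe.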"}, "NIH3T3 [2]": {"tested_on": "NIH3T3", "experiment": "Inhibition of Stat3 activation in v-Src expressing mouse NIH3T3 cells at 100 uM", "assay_type": "functional, cell-based", "details": "TDE = time-dependent effect", "in_short": "as §1"}, "MDA-MB-231 [3]": {"tested_on": "MDA-MB-231", "experiment": "Reduction of survivin gene expression in human MDA-MB-231 cells at 100 uM after 48 hrs", "assay_type": "functional, cell-based"}, "NIH3T3 [4]": {"tested_on": "NIH3T3", "experiment": "Growth inhibition of mouse NIH3T3 cells expressing v-Src at 100 uM after 4 days by trypan blue exclusion assay", "assay_type": "functional, cell-based"}, "MDA-MB-231 [5]": {"tested_on": "MDA-MB-231", "experiment": "Growth inhibition of human […] at 100 uM after 4 days by trypan blue exclusion assay", "assay_type": "functional, cell-based"}, "MDA-MB-231 [6]": {"tested_on": "MDA-MB-231", "experiment": "Induction of apoptosis in human MDA-MB-231 cells at 100 uM after 24 hrs", "assay_type": "functional", "in_short": "(§2)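 Cells were transfected with Stat3C or the Stat3 SH2 domain, mock-transfected, or left untransfected. After 24 h they received 100 μM compound or 0.05% DMSO for a further 24 h. Annexin V binding with flow cytometry gave percent apoptosis.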"}, "NIH3T3 [7]": {"tested_on": "NIH3T3", "experiment": "Growth inhibition of mouse NIH3T3 cells expressing v-Src at 100 uM for every 3 days by soft-agar colony-formation assay", "assay_type": "functional, cell-based", "in_short": "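Soft-agar colony formation in six-well dishes. Compound in medium was added from 1 day after seeding and re-added every 3 days until large colonies appeared. Untreated wells served as control.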"}, "MDA-MB-468 [8]": {"tested_on": "MDA-MB-468", "experiment": "Growth inhibition of human […] at 100 uM after 4 days by trypan blue exclusion assay", "assay_type": "functional, cell-based"}, "NIH3T3 [9]": {"tested_on": "NIH3T3", "experiment": "Reduction of cyclin D1 gene expression in v-Src transfected mouse NIH3T3 cells at 100 uM after 48 hrs", "assay_type": "functional, cell-based"}, "NIH3T3 [10]": {"tested_on": "NIH3T3", "experiment": "Reduction of pTyr-705 Stat3 level in v-Src expressing mouse NIH3T3 cells at 100 uM after 24 hrs", "assay_type": "functional, cell-based"}, "MDA-MB-231 [11]": {"tested_on": "MDA-MB-231", "experiment": "Induction of apoptosis in mock pcDNA3 transfected human MDA-MB-231 cells at 100 uM after 24 hrs", "assay_type": "functional", "in_short": "as §2"}, "MDA-MB-231 [12]": {"tested_on": "MDA-MB-231", "experiment": "Inhibition of Stat3 activation in human MDA-MB-231 cells at 100 uM after 24 hrs", "assay_type": "functional, cell-based", "in_short": "as §1"}, "MDA-MB-435 [13]": {"tested_on": "MDA-MB-435", "experiment": "Inhibition of Stat3 activation in human MDA-MB-435 cells at 100 uM after 24 hrs", "assay_type": "functional, cell-based", "in_short": "as §1"}, "NIH3T3 [14]": {"tested_on": "NIH3T3", "experiment": "Inhibition of v-Src mediated Stat3-independent pLucSRE luciferase […] induction in mouse NIH3T3 cells at 100 uM after 24 hrs", "assay_type": "functional, cell-based", "in_short": "(§3)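 NIH 3T3 fibroblasts were cotransfected with a v-Src plasmid and either the Stat3-dependent pLucTKS3 or the Stat3-independent pLucSRE reporter. At 24 h post-transfection, cells got 100 μM compound or 0.05% DMSO for another 24 h. Luciferase was read in cytosolic extracts.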"}, "MDA-MB-435 [15]": {"tested_on": "MDA-MB-435", "experiment": "Induction of apoptosis in human MDA-MB-435 cells expressing active Stat3 at 30 to 100 uM after 48 hrs", "assay_type": "functional, cell-based", "in_short": "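Proliferating cells were exposed to compound or 0.05% DMSO for 48 h, then detached. Percent apoptosis was quantified by annexin V binding and flow cytometry.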"}, "MDA-MB-231 [16]": {"tested_on": "MDA-MB-231", "experiment": "Reduction of cyclin D1 gene expression in human MDA-MB-231 cells at 100 uM after 48 hrs", "assay_type": "functional, cell-based"}, "NIH3T3 [17]": {"tested_on": "NIH3T3", "experiment": "Reduction of Bcl-xL gene expression in v-Src transfected mouse NIH3T3 cells at 100 uM after 48 hrs", "assay_type": "functional, cell-based"}, "NIH3T3 [18]": {"tested_on": "NIH3T3", "experiment": "Reduction of survivin gene expression in v-Src transfected mouse NIH3T3 cells at 100 uM after 48 hrs", "assay_type": "functional, cell-based"}, "MDA-MB-231 [19]": {"tested_on": "MDA-MB-231", "experiment": "Induction of apoptosis in Stat3C transfected human MDA-MB-231 cells at 100 uM after 24 hrs", "assay_type": "functional, cell-based", "in_short": "as §2"}, "MDA-MB-231 [20]": {"tested_on": "MDA-MB-231", "experiment": "Antitumor activity against human MDA-MB-231 cells expressing active Stat3 xenografted in mouse at 5 mg/kg, iv for every 3 days for 2 weeks", "assay_type": "functional, organism-based", "set-up": "dose 5 mg/kg", "in_short": "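Female athymic nude mice (six weeks old) received 5 × 10^6 MDA-MB-231 cells s.c. in the left flank in PBS. Once tumors reached 3 mm diameter (5–10 days), animals were stratified to equal mean tumor size and dosed i.v. at 5 mg/kg every 2 or 3 days for 2 weeks against vehicle. Tumors were measured every 2–3 days.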"}, "NIH3T3 [21]": {"tested_on": "NIH3T3", "experiment": "Inhibition of Stat3-dependent pLucTKS3 luciferase […] induction in v-Src oncoprotein expressing mouse NIH3T3 cells co-transfected with pLucTKS3 at 100 uM after 24 hrs", "assay_type": "functional, cell-based", "in_short": "as §3"}, "MDA-MB-231 [22]": {"tested_on": "MDA-MB-231", "experiment": "Reduction of Bcl-xL gene expression in human MDA-MB-231 cells at 100 uM after 48 hrs", "assay_type": "functional, cell-based"}, "MDA-MB-231 [23]": {"tested_on": "MDA-MB-231", "experiment": "Induction of apoptosis in Stat3 SH2 domain transfected human MDA-MB-231 cells at 100 uM after 24 hrs", "assay_type": "functional, cell-based", "in_short": "as §2"}, "MDA-MB-435 [24]": {"tested_on": "MDA-MB-435", "experiment": "Cytotoxicity against human MDA-MB-435 cells expressing constitutively active Stat3 at >300 uM"}, "MDA-MB-231 [25]": {"tested_on": "MDA-MB-231", "experiment": "Reduction of apoptosis in Stat3 transfected human MDA-MB-231 cells at 100 uM after 24 hrs", "assay_type": "functional, cell-based"}, "MDA-MB-435 [26]": {"tested_on": "MDA-MB-435", "experiment": "Growth inhibition of human MDA-MB-435 cells expressing v-Src at 100 uM after 4 days by trypan blue exclusion assay", "assay_type": "functional, cell-based"}}, "note": "Active and inactive are the calls of the source. The calls are words filed in the database; no cut-off is given here.", "data": [{"compound": "Cc1ccc(S(=O)(=O)OCC(=O)Nc2ccc(C(=O)O)c(O)c2)cc1", "values": [{"measurement": "Activity", "setting": "MDA-MB-468 [1]", "result": "Active"}, {"measurement": "Activity", "setting": "NIH3T3 [2]", "result": "tde"}, {"measurement": "Activity", "setting": "MDA-MB-231 [3]", "result": "Active"}, {"measurement": "Activity", "setting": "NIH3T3 [4]", "result": "Active"}, {"measurement": "Activity", "setting": "MDA-MB-231 [5]", "result": "Active"}, {"measurement": "Activity", "setting": "MDA-MB-231 [6]", "result": 50, "unit": "%"}, {"measurement": "Activity", "setting": "NIH3T3 [7]", "result": "Active"}, {"measurement": "Activity", "setting": "MDA-MB-468 [8]", "result": "Active"}, {"measurement": "Activity", "setting": "NIH3T3 [9]", "result": "Active"}, {"measurement": "Activity", "setting": "NIH3T3 [10]", "result": "Active"}, {"measurement": "Activity", "setting": "MDA-MB-231 [11]", "result": 50, "unit": "%"}, {"measurement": "Activity", "setting": "MDA-MB-231 [12]", "result": "Active"}, {"measurement": "Activity", "setting": "MDA-MB-435 [13]", "result": "Active"}, {"measurement": "Activity", "setting": "NIH3T3 [14]", "result": "inactive"}, {"measurement": "Activity", "setting": "MDA-MB-435 [15]", "result": "Active"}, {"measurement": "Activity", "setting": "MDA-MB-231 [16]", "result": "Active"}, {"measurement": "Activity", "setting": "NIH3T3 [17]", "result": "Active"}, {"measurement": "Activity", "setting": "NIH3T3 [18]", "result": "Active"}, {"measurement": "Activity", "setting": "MDA-MB-231 [19]", "result": "Active"}, {"measurement": "Activity", "setting": "MDA-MB-231 [20]", "result": "Active"}, {"measurement": "Activity", "setting": "NIH3T3 [21]", "result": "Dose-dependent effect"}, {"measurement": "Activity", "setting": "MDA-MB-231 [22]", "result": "Active"}, {"measurement": "Activity", "setting": "MDA-MB-231 [23]", "result": "Active"}, {"measurement": "Activity", "setting": "MDA-MB-435 [24]", "result": "Toxic"}, {"measurement": "Activity", "setting": "MDA-MB-231 [25]", "result": "Active"}, {"measurement": "Activity", "setting": "MDA-MB-435 [26]", "result": "Active"}]}]}
